Experimental data from ChEMBL document CHEMBL1649098 (ACS Med Chem Lett, 2011).
Activity calls are given as the source filed them.

What was measured:
[1] = target: Cytochrome P450 2D6 (Homo sapiens, UniProt P10635); test: Inhibition of CYP2D6; assay type: ADME
Summary of the method: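 CYP inhibition was tested in human liver microsomes with relevant probe substrates.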

[2] = target: T1, Fatty-acid amide hydrolase 1 (Homo sapiens, UniProt O00519); test: Inhibition of His-tagged human FAAH N-terminal transmembrane-deleted truncated form expressed in Escherichia coli preincubated for 60 mins before oleamide substrate addition
T1 sequence (O00519 whole entry): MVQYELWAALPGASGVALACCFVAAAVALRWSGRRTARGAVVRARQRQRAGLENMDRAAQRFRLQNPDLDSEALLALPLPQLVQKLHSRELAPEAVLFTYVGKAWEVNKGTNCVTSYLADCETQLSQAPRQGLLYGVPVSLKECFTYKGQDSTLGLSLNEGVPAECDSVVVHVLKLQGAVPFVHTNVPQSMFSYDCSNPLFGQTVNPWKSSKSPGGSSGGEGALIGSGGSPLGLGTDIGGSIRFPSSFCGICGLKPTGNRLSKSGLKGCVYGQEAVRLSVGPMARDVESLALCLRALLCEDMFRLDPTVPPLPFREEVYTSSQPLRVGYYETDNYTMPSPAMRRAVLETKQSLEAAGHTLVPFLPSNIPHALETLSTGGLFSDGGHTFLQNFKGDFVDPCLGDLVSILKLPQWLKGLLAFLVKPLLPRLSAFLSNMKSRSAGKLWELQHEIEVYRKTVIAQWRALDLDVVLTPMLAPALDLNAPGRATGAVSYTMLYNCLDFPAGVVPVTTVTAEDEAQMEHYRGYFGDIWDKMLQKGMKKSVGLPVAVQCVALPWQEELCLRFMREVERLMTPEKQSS
Summary of the method: (§1)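 IC50 was determined after a 60 min preincubation of inhibitor with human or rat FAAH.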

[3] = target: T2, Fatty-acid amide hydrolase 1 (Rattus norvegicus, UniProt P97612); test: Irreversible inhibition of His-tagged rat FAAH N-terminal transmembrane-deleted truncated form expressed in Escherichia coli preincubated for 60 mins before oleamide substrate addition; summary of the method: as §1
T2 sequence (P97612 whole entry): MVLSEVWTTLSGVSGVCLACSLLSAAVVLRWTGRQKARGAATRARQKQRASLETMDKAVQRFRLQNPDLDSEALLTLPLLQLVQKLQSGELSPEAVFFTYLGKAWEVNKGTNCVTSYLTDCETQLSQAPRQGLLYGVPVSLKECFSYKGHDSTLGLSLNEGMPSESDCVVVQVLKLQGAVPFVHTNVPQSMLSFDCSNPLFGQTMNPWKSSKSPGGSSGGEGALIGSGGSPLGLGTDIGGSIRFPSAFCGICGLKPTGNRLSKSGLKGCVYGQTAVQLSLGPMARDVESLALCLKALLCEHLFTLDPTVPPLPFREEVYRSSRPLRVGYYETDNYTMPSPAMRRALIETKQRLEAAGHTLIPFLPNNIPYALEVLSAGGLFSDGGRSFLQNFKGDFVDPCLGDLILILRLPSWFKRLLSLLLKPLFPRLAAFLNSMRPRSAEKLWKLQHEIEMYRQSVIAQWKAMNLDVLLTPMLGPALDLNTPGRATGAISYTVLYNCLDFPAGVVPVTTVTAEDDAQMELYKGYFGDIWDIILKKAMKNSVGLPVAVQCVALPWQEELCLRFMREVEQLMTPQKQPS

[4] = target: T3, Fatty-acid amide hydrolase 1 (Mus musculus) (UniProt O08914); test: Inhibition of FAAH in mouse brain membrane proteomes at 10 uM by competitive activity based protein profiling; assay type: cell membranes
T3 sequence (whole entry): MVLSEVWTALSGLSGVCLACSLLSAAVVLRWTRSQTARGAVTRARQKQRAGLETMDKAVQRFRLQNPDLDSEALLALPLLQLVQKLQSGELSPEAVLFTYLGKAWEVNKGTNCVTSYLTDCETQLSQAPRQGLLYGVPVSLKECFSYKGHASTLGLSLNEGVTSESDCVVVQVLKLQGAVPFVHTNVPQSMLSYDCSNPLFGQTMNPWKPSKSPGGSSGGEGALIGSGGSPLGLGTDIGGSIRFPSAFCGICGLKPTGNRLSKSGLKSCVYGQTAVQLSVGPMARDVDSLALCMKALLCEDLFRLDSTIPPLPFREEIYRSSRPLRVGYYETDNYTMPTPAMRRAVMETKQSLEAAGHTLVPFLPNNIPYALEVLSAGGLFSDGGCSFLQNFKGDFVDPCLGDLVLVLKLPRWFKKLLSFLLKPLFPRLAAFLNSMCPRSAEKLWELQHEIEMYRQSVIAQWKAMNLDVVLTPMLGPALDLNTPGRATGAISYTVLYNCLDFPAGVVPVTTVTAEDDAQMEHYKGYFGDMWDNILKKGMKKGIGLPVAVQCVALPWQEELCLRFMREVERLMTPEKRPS
Summary of the method: (§2)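 Competitive activity-based protein profiling used human and mouse brain membrane and soluble liver proteomes. Each was treated with compound at 10 or 100 μM or with DMSO, then labelled with FP-rhodamine. Serine hydrolases were resolved on fluorescent gels. Enzymes with reduced labelling intensity in the presence of inhibitor were scored as targets.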

[5] = target: T3, Fatty-acid amide hydrolase 1 (Mus musculus); test: Inhibition of FAAH in mouse brain membrane proteomes at 100 uM by competitive activity based protein profiling; assay type: cell membranes; summary of the method: as §2
[6] = species: Mus musculus; test: Inhibition of fluorophosphonate-reactive serine proteases in mouse liver soluble proteomes at 100 uM by competitive activity based protein profiling; summary of the method: as §2
[7] = species: Homo sapiens; test: Inhibition of fluorophosphonate-reactive serine proteases in human liver soluble proteomes at 100 uM by competitive activity based protein profiling; summary of the method: as §2
[8] = Cmax in rat at 1 mg/kg, po; assay type: ADME, organism-based; design: dose 1 mg/kg, route oral; settings: in vivo
Summary of the method: (§3)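 Plasma pharmacokinetics used 1 mg/kg in rat and 0.5 mg/kg in dog, given iv and po. The iv formulation was 5% dimethylacetamide/95% (40% SBE-cyclodextrin in water). Oral dosing was a methylcellulose suspension of crystalline material.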

[9] = Tmax in rat at 1 mg/kg, iv or 1 mg/kg, po; assay type: ADME, organism-based; settings: in vivo; summary of the method: as §3
[10] = Clearance in rat at 1 mg/kg, iv or 1 mg/kg, po; assay type: ADME, organism-based; settings: in vivo; summary of the method: as §3
[11] = Volume of distribution at steady state in rat at 1 mg/kg, iv or 1 mg/kg, po; assay type: ADME, organism-based; settings: in vivo, read-out: Vdss; summary of the method: as §3
[12] = Half life in rat at 1 mg/kg, iv; assay type: ADME, organism-based; design: dose 1 mg/kg, route intravenous; settings: in vivo; summary of the method: as §3
[13] = Oral bioavailability in rat at 1 mg/kg; assay type: ADME, organism-based; settings: in vivo; summary of the method: as §3
[14] = Cmax in dog at 0.5 mg/kg, po; assay type: ADME, organism-based, Canis lupus familiaris; design: dose 0.5 mg/kg, route oral; settings: in vivo; summary of the method: as §3
[15] = Tmax in dog at 0.5 mg/kg, iv or 0.5 mg/kg, po; assay type: ADME, organism-based, Canis lupus familiaris; settings: in vivo; summary of the method: as §3
[16] = Clearance in dog at 0.5 mg/kg, iv or 0.5 mg/kg, po; assay type: ADME, organism-based, Canis lupus familiaris; settings: in vivo; summary of the method: as §3
[17] = Volume of distribution at steady state in dog at 0.5 mg/kg, iv or 0.5 mg/kg, po; assay type: ADME, organism-based, Canis lupus familiaris; settings: in vivo, read-out: Vdss; summary of the method: as §3
[18] = Half life in dog at 0.5 mg/kg, iv; assay type: ADME, organism-based, Canis lupus familiaris; design: dose 0.5 mg/kg, route intravenous; settings: in vivo; summary of the method: as §3
[19] = test system: Canis familiaris; test: Oral bioavailability in dog at 0.5 mg/kg, iv; assay type: ADME, organism-based, Canis lupus familiaris; settings: in vivo; summary of the method: as §3
[20] = test system: MDCK; test: Apparent permeability from apical to basolateral side of MDCK cells; assay type: ADME, cell-based, Canis lupus familiaris; settings: dog
[21] = test system: MDCK; test: Apparent permeability from basolateral to apical side of MDCK cells; assay type: ADME, cell-based, Canis lupus familiaris; settings: dog
[22] = test system: Hepatocyte; test: Metabolic stability in human hepatocytes assessed as glutathione conjugate formation; assay type: ADME, cell-based
Summary of the method: (§4)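 Reactive metabolite potential was assessed by looking for glutathione conjugates in rat or human hepatocyte incubations.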

[23] = test system: Hepatocyte; test: Metabolic stability in rat hepatocytes assessed as glutathione conjugate formation; assay type: ADME, cell-based; summary of the method: as §4
[24] = test system: Liver microsomes; test: Half life in human liver microsomes at 0.8 mg/mL protein concentration; assay type: ADME, Microsome
Summary of the method: (§5)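 Human liver microsomes at 0.8 mg/mL protein were used for half-life and microsomal protein binding. These in vitro data were used to predict human blood clearance.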

[25] = test system: Liver microsomes; test: Protein binding in human liver microsomes at 0.8 mg/mL protein concentration; assay type: ADME, Microsome; summary of the method: as §5
[26] = test system: Rattus norvegicus; test: Antihyperalgesic activity in orally dosed Sprague-Dawley rat model of complete Freund's adjuvant-induced inflammatory pain model assessed as reduction in mechanical allodynia measured 4 hrs post dose; assay type: functional
Summary of the method: (§6)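 CFA was injected subcutaneously into the plantar surface of the rat hind paw. Oral dosing at 0.1-10 mg/kg began 5 days post-injection, once mechanical paw withdrawal threshold had fallen. Mechanical allodynia was read as paw withdrawal threshold 4 h after dosing. n=8 rats per group; significance versus vehicle-treated groups at p<0.05.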

[27] = test system: Rattus norvegicus; test: Antihyperalgesic activity in Sprague-Dawley rat model of complete Freund's adjuvant-induced inflammatory pain model assessed as reduction in mechanical allodynia at 0.1 mg/kg, po measured 4 hrs post dose; assay type: functional, organism-based; design: dose 0.1 mg/kg; summary of the method: as §6
[28] = target: T4, Fatty-acid amide hydrolase 1 (Homo sapiens) (UniProt O00519); settings: 10 uM
T4 sequence (whole entry): T1 sequence (O00519 whole entry)

[29] = target: T4, Fatty-acid amide hydrolase 1 (Homo sapiens); settings: 100 uM

Sequence of Cytochrome P450 2D6 (P10635 whole entry): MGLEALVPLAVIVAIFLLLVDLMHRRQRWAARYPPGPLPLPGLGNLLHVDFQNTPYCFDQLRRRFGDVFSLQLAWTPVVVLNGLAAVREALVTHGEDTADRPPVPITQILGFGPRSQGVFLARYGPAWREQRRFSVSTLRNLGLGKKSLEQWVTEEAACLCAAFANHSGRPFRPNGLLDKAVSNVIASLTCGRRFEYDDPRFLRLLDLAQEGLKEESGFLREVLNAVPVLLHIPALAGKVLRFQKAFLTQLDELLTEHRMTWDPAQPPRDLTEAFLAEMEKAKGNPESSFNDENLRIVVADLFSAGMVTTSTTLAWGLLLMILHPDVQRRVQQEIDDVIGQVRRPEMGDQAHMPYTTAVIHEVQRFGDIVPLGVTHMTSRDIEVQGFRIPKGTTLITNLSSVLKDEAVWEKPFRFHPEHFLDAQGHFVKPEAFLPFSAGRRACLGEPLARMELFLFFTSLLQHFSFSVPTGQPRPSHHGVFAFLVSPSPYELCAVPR

Work on `O=C(Nc1cccnn1)N1CCC(=Cc2cccc(Oc3ccc(C(F)(F)F)cn3)c2)CC1` yielded an IC50 [1] of 14500 nM, an IC50 [2] of 7.2 nM and an IC50 [3] of 7.4 nM. The inhibition [4] was “Active”, the inhibition [5] was “Active” and the inhibition [6] was “inactive”. For the same compound, the inhibition [7] was “inactive”, the Cmax [8] was 256 ng/mL and the Tmax [9] was 4 h. For the same compound, the clearance [10] was 3 mL/min/kg, the Vd [11] was 3.2 L/kg and the half-life [12] was 14.3 h. For the same compound, the bioavailability [13] was 88%, the Cmax [14] was 240 ng/mL and the Tmax [15] was 1 h. For the same compound, the clearance [16] was 1.3 mL/min/kg, the Vd [17] was 2.9 L/kg and the half-life [18] was 35.2 h. It also gave an F [19] of 58%, a permeability [20] of 15.2 ×10⁻⁶ cm/s and a permeability [21] of 20.2 ×10⁻⁶ cm/s. The Stability [22] was “Stable”, the Stability [23] was “Stable” and the t1/2 [24] was 1.75 h. The PB [25] was 90%, the MED [26] was 0.1 mg/kg and the inhibition [27] was “Active”. For the same compound, the inhibition [28] was “Active” and the inhibition [29] was “Active”.
